# Bioassay records: PubChem BioAssay, several laboratories
# Rows were chosen to be rich in hits. Some 1.4% of all compounds tested hit in one or more screens of this group.
# MOR-DOR ag: OPRM1-OPRD1 heterodimerization agonism | cells, luminescence | activation, % at 9.3 µM | 340,000 compounds, 0.3% hits | AID 504326; in the data active = activation above about 18%;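 also: 0% = vehicle-treated cells and 100% = reference agonist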
# Target sequence (P35372 whole entry, looked up): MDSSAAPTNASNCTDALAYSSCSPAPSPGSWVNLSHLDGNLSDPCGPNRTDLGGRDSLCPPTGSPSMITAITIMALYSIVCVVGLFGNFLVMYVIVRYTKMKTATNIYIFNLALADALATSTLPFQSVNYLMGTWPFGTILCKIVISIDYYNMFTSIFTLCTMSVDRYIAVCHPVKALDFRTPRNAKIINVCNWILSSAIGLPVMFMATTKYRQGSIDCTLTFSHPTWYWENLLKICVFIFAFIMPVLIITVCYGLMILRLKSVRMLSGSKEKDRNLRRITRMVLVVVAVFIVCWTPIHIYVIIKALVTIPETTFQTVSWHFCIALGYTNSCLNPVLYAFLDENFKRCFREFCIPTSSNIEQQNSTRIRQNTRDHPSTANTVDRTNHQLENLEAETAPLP
# Target sequence (P41143 whole entry, looked up): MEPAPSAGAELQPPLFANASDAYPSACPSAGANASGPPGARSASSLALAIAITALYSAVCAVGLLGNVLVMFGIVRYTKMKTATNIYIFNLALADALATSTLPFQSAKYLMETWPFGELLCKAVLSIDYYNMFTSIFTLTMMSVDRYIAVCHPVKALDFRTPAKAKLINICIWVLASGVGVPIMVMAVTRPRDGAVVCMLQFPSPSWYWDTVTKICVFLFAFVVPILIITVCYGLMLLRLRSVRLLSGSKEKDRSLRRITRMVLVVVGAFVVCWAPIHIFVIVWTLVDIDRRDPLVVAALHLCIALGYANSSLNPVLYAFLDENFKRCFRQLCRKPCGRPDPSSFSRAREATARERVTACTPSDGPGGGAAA
# Arrestin-AP2 inh: human beta-arrestin and AP2 interaction inhibition; FITC-arrestin peptide / GST-AP2 beads, flow cytometry; AP2 beta2 appendage carries R879A mutation; inhibition, % at 10 µM; 340,000 compounds, 0.31% hits; AID 504490;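 active = inhibition above a set limit, near 3 SD of compounds lacking own fluorescence, cut at about 54% in these data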;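 also: plate controls were DMSO wells for no effect and 5 µM unlabelled arrestin peptide for full effect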
#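 Measured by: flow cytometry, FL1 (488/535 nm); Material: AP2 appendage R879A on GSH beads; Evaluation: percent response; Timing: pre-incubation 12 min, peptide binding 1 h, room temperature; Also added: 50 nM FITC-arrestin peptide; Medium: PBS with 0.05% Tween 20 and 0.1% BSA.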
# HTR5A inv ctr: inverse agonist of human HTR5A in OPRM1-OPRD1 counter-screen | HTR5A cell line, luminescence, inverse agonism | P47898 | inhibition, % at 9.3 µM | AID 504634 | 340,000 compounds, 0.083% hits; in the data active = inhibition mostly above about 23%, no sharp cut-off; inactive = mostly below about 18%;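 also: 0% = cells with DMSO and 100% = no-cell wells with DMSO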
# HTR5A ag: HTR5A agonism, opioid heterodimer counter-screen; P47898; activation, % at 9.3 µM; HTR5A agonist assay, luminescence, cell-based; 340,000 compounds, 0.61% hits; in the data active = activation mostly above about 9.5%, no sharp cut-off; inactive = mostly below about 7.6%;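 also: 0% = cells with vehicle only and 100% = reference agonist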
# OPRM1-OPRD1 inv: inverse agonists of human mu-delta opioid receptor heterodimerization; P35372+P41143; cell-based MOR-DOR heterodimer luminescence, inverse agonism; inhibition, % at 9.3 µM; 340,000 compounds, 0.21% hits; in the data active = inhibition above about 22%, passing the limit was not always enough;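 also: 0% = cells with DMSO and 100% = wells without cells with DMSO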
# DAGLB inhibitor: diacylglycerol lipase beta (human) inhibition; HEK293T DAGLB membrane lysate, EnzChek fluorogenic substrate; 340,000 compounds, 0.059% hits; AID 504411; Q8NCG7; inhibition, % at 5.17 µM; in the data active = inhibition above about 34%;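 also: 0% = enzyme with vehicle and 100% = wells lacking enzyme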
# Arr-AP2 CP1: inhibitors of human beta-arrestin and AP2 interaction. AID 504908. shares compounds with Arrestin-AP2 inh. GST-AP2 beads, FITC arrestin peptide binding, flow cytometry; GST-fused beta2-adaptin appendage, R879A mutant. inhibition, % at 10 µM. 1,300 compounds, 2% hits;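 active = inhibition above a set limit, roughly 3 SD of non-fluorescent compound noise, cut at about 38% in these data; inactive = inhibition at or below that limit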;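 also: loss of bead fluorescence from 50 nM FITC arrestin peptide bound to appendage; 0% = negative control wells and 100% = excess unlabelled arrestin peptide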
# GST-FITC bead: disrupts GST binding to glutathione beads, arrestin-AP2 artifact; shares compounds with Arrestin-AP2 inh; GST-fluorescein binding to GSH beads, fluorescence, counter-screen; inhibition, % at 10 µM; 1,300 compounds, 2% hits; AID 588338;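 active = inhibition above 50%, about 3 SD of the inhibition seen with non-fluorescent compounds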;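 also: fluorescein maleimide labelled GST captured on 4 micron glutathione beads; higher means more loss of bead fluorescence from quenching or blocked binding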
# * marks the source's active call; other numbers are inactive results; · = no result given.
SMILES,MOR-DOR ag,Arrestin-AP2 inh,HTR5A inv ctr,HTR5A ag,OPRM1-OPRD1 inv,DAGLB inhibitor,Arr-AP2 CP1,GST-FITC bead
Cc1ccc(NC(=O)CCNC(=O)N2CC(=O)Nc3ccccc32)cc1Cl,·,·,·,·,·,-6,·,·
O=C(NCCc1ccccc1)C1CCC(=O)N(CCCN2CCCC2=O)C1 (stereo unspecified),-3,3,-5,2,15,0,·,·
CC(=O)Nc1ccc(NC(=O)C(C)OC(=O)c2ccc3[nH]c(C)c(C)c3c2)cc1 (stereo unspecified),-1,57*,-10,3,6,-1,-7,-6
CCOC(=O)C1=C(COC(=O)Cc2ccccc2)NC(=O)NC1C (stereo unspecified),-3,9,7,1,14,1,20,-8
Cc1cccc(NS(=O)(=O)c2cccc(C(=O)NCC3(N4CCOCC4)CCCCC3)c2)c1,-1,-3,6,-3,4,1,0,-2
CCn1c(CC(=O)Nc2ccccc2F)nnc1SCC(=O)NC1=NCCS1,·,·,·,·,·,2,·,·
CC(C)n1c(=O)nc(-c2ccccc2)c2cc3c(cc21)OCO3,·,·,·,·,·,0,·,·
CC1NC(=O)c2cc3ccccc3cc2-n2c1nc1ccccc1c2=O (stereo unspecified),·,·,·,·,·,2,·,·
CCn1cc(/C=C(\NC(=O)c2ccccc2F)C(=O)N2CCN(C)CC2)c2ccccc21,·,·,·,·,·,1,·,·
CC(C)CCSc1nc2[nH]ncc2c(=O)[nH]1,-1,59*,-5,2,6,-2,5,6
O=C(c1ccco1)N1CCN(S(=O)(=O)c2ccc3c(c2)OCCO3)CC1,-3,96*,7,-3,16,-3,2,2
Cc1ccc(S(=O)(=O)N2CCCCC2)cc1NC(=O)COC(=O)CN1C(=O)NC2(CC(C)CC(C)(C)C2)C1=O (stereo unspecified),-3,-5,6,-2,13,1,·,·
Cc1ccccc1Nc1nc(N)nc(CCl)n1,-1,9,-24,6,7,-3,·,·
CC(C)N1CC2(CC(c3ccccc3C(F)(F)F)=NO2)CN1C(=O)c1ccco1 (stereo unspecified),·,·,·,·,·,-2,·,·
N#Cc1cn(CCOc2ccc(F)cc2)c2ccccc12,2,57*,-44,18,-8,-2,8,-9
C=CCNc1nc(C(=O)OC(C)C(=O)c2ccc(C)cc2)cs1 (stereo unspecified),1,57*,4,-2,-4,-1,-10,-4
CCc1ccc(CN(C(=O)c2ccco2)C2CCS(=O)(=O)C2)cc1 (stereo unspecified),-2,67*,-6,3,9,1,-15,-1
COC(=O)CCCC1=CC2=C(c3ccccc3)C(=O)C(C)(OC(=O)C3CCCC3)C(=O)C2=CN1C1CC1 (stereo unspecified),1,23,-10,-2,-6,-2,·,·
CCOC(=O)c1c(C)cc2c(CO)n[nH]c(=O)c2c1C,·,·,·,·,·,-3,·,·
Cc1ccc(C(=O)NCC(=O)OCC(=O)c2c(N)n(C)c(=O)n(C)c2=O)s1,-2,75*,17,-7,8,1,-12,3
C=CCOc1c(CNc2ccc3[nH]c(=O)[nH]c3c2)cccc1OC,-1,20,21,-3,3,2,·,·
CC[n+]1c(/C=C/Nc2ccccc2)sc2ccccc21,1,-14,-8,2,-6,2,·,·
COc1ccc(N2CCN(C(=O)c3ccc(S(=O)(=O)NCc4ccco4)cc3)CC2)cc1,-1,0,-11,4,4,-3,-5,-8
CC1Cc2cccc3ccc(=O)n(c23)C1 (stereo unspecified),-1,-2,-11,3,4,-4,·,·
CCCc1nc2ccc(NC(=O)c3cccs3)cc2c(=O)n1Cc1ccc(Cl)cc1,-1,-5,-9,4,5,-2,·,·
SMILES,MOR-DOR ag,Arrestin-AP2 inh,HTR5A inv ctr,HTR5A ag,OPRM1-OPRD1 inv,DAGLB inhibitor,Arr-AP2 CP1,GST-FITC bead
Cc1nc(N(C)C2CCCCC2)c2nnn(Cc3ccc(F)cc3)c2n1,·,·,·,·,·,-16,·,·
CC(C)(C)NC(=O)/C(=C/c1ccco1)c1ccccc1,1,88*,16,0,-8,-1,9,-2
CCOc1ccc(/C=N/NC(=O)C(=O)NCc2ccco2)cc1,0,102*,8,5,0,1,7,17
CC1=C(C(=O)N(C)C)CC(CC(=O)NCc2cccs2)C(=O)N1CCCN1CCCC1=O (stereo unspecified),·,·,·,·,·,-3,·,·
CCCc1ccccc1OCCNC(=O)c1cc(=O)n(C)c(=O)n1C,0,60*,-20,-2,-1,0,-2,6
COc1ccc(CC(=O)NNC(=O)c2cc(C)oc2C)cc1OC,-1,65*,-2,1,8,0,7,-5
O=C(NCCN1CCCC1=O)C1CCC(=O)N(CCc2cccc(F)c2)C1 (stereo unspecified),0,59*,-2,0,1,-2,-11,-2
O=C(N=c1ccn(-c2nc3ccccc3nc2NS(=O)(=O)c2ccccc2)cc1)c1cccs1,-1,58*,-1,5,5,-2,-11,60*
O=c1cnc2ccccc2n1Cc1ccccc1,·,·,·,·,·,-3,·,·
O=c1cc2c(c(-c3ccccc3)n1Cc1ccccc1)[C@@H](CCO)NC2,-4,4,-2,1,21,-1,·,·
CC(C)(C)C(=O)NCc1ccc(C(=O)CSc2nnc(-c3ccncc3)n2C2CC2)s1,1,62*,-12,1,-10,2,-11,2
CCCCC(=O)N1C(C)CCC1C (stereo unspecified),·,·,·,·,·,0,·,·
Cc1nc2cc(C(F)(F)F)ccc2n1C1CCN(CC(=O)N2CCCC2)CC1,-1,12,13,4,6,-2,·,·
Cc1cccc(OCc2ccccc2)n1,-2,-5,11,-3,8,-6,·,·
